From ChEMBL document CHEMBL1153184, “Drug design and synthesis of a novel kappa opioid receptor agonist with an oxabicyclo[2.2.2]octane skeleton and its pharmacology” (Bioorg Med Chem Lett, 2010)
Activity calls are given as the source filed them. The rule behind the calls is not given here.

Experiments:
[1] = molecular target: Kappa-type opioid receptor (Cavia porcellus, UniProt P41144); experiment: Displacement of [3H]U69593 from guinea pig cerebellum kappa opioid receptor; assay type: tissue-based
Sequence of Kappa-type opioid receptor (P41144 whole entry): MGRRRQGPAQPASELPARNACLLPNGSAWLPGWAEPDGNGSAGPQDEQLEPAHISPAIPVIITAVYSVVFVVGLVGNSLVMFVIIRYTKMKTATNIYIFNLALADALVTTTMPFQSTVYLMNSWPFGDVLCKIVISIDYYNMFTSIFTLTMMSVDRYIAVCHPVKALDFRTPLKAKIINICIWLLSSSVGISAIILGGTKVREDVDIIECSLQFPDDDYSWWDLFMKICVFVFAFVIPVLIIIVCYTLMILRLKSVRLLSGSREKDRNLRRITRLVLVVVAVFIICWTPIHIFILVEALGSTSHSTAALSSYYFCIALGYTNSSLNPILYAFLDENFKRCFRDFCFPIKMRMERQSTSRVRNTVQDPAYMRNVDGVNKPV
Method in brief: (§1)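 Radioligand competition binding in duplicate on guinea-pig brain homogenate. Cerebellum was used for κ and forebrain for μ and δ. Affinity was expressed as Ki.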

Mu-type opioid receptor = Mu-type opioid receptor (Cavia porcellus, UniProt P97266); experiment: Displacement of [3H]DAMGO from guinea pig forebrain mu opioid receptor; method in brief: as §1
Sequence of Mu-type opioid receptor (P97266 whole entry): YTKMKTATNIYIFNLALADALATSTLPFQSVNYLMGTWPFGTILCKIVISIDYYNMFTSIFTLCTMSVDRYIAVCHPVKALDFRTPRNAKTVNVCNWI

[2] = Displacement of [3H]NTI from guinea pig forebrain delta opioid receptor; parameters: species or system Cavia porcellus
Method in brief: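 Radioligand competition binding in duplicate on guinea-pig brain homogenate. Cerebellum was used for κ and forebrain for μ and δ. The μ tracer was [³H]DAMGO, δ was [³H]NTI and κ was [³H]U-69,593. Affinity was expressed as Ki.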

Mus musculus [3] = experiment: Antinociceptive activity in sc dosed mouse assessed as inhibition of acetic acid-induced writhing response at 0.03 mg/kg in presence of 0.3 mg/kg mu opioid receptor antagonist naloxone; assay type: functional, organism-based
Mus musculus [4] = experiment: Antinociceptive activity in sc dosed mouse assessed as inhibition of acetic acid-induced writhing response at 0.03 mg/kg in presence of 20 mg/kg kappa opioid receptor antagonist nor-BNI; assay type: functional, organism-based
Mus musculus [5] = experiment: Antinociceptive activity in sc dosed mouse assessed as inhibition of acetic acid-induced writhing response; assay type: functional
Mus musculus [6] = experiment: Antinociceptive activity in sc dosed mouse assessed as inhibition of acetic acid-induced writhing response at 0.03 mg/kg in presence of 3 mg/kg delta opioid receptor antagonist NTI; assay type: functional, organism-based

O=C(Nc1ccccc1)[C@H]1O[C@@]23CC[C@]1(O)[C@@H]1Oc4c(O)ccc5c4[C@@]12CCN(CC1CC1)[C@@H]3C5
Ki [1]: 111 pM | Ki (Mu-type opioid receptor): 212 pM | Ki [2]: 2730 pM | Activity (Mus musculus [3]): Active | Activity (Mus musculus [4]): inactive | Activity (Mus musculus [5]): Dose-dependent effect | ED50 (Mus musculus [5]): 6.3 µg/kg | Activity (Mus musculus [6]): Active

CN(C(=O)/C=C/c1ccco1)[C@@H]1CC[C@@]2(O)[C@H]3Cc4ccc(O)c5c4[C@@]2(CCN3CC2CC2)[C@H]1O5
Ki [1]: 225 pM | Ki (Mu-type opioid receptor): 582 pM | Ki [2]: 96500 pM

O=C1CC[C@@]2(O)[C@H]3Cc4ccc(O)c5c4[C@@]2(CCN3CC2CC2)[C@H]1O5 [NALTREXONE]
Ki [2]: 20700 pM

O=C(Nc1ccccc1)[C@@H]1O[C@@]23CC[C@@]1(O)[C@@H]1Oc4c(O)ccc5c4[C@@]12CCN(CC1CC1)[C@@H]3C5
Ki [1]: 152 pM | Ki (Mu-type opioid receptor): 205 pM | Ki [2]: 3230 pM
